Common to all, as to type: functional
The species entered for assay [1] is Homo sapiens. As to the kind of experiment: Compound concentration that cause 50% inhibition of human platelet aggregation by COL/EPI cartridges. The method, boiled down:
(§1)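 Human whole blood drawn by forearm venipuncture into 3.8% (0.129 M) buffered sodium citrate (1:9 anticoagulant:blood). Aliquots incubated with compound (in 0.1 N NaOH/water 1:10; final 1–5 mM) 37 °C, 30 min, then loaded into PFA-100 cartridge (collagen/epinephrine or collagen/ADP). Closure time read in seconds; % inhibition calculated against vehicle-treated control blood.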

For assay [2], the species on record is Homo sapiens. The assay is described as follows: Compound was evaluated for the inhibitory activity against human platelet aggregation by COL/ADP cartridges at a concentration of 1 x 10 e-3 M. The method, boiled down: as §1
The species named for assay [3] is Homo sapiens. As to the kind of experiment: Compound was evaluated for the inhibitory activity against human platelet aggregation by COL/ADP cartridges at a concentration of 2 x 10 e-3 M. The method, boiled down:
as §1

The species named for assay [4] is Homo sapiens. The assay is described as follows: Compound was evaluated for the inhibitory activity against human platelet aggregation by COL/ADP cartridges at a concentration of 3 x 10 e-3 M. The following applies: for inhibition at 3000 µM: Homo sapiens. The method, boiled down:
as §1

For assay [5], the species on record is Homo sapiens. The assay is described as follows: Compound was evaluated for the inhibitory activity against human platelet aggregation by COL/ADP cartridges at a concentration of 4 x 10 e-3 M. The following applies: for inhibition at 4000 µM: Homo sapiens. An outline of the steps: as §1
The species named for assay [6] is Homo sapiens. The assay is described as follows: Compound was evaluated for the inhibitory activity against human platelet aggregation by COL/ADP cartridges at a concentration of 5 x 10 e-3 M. As to conditions: for inhibition at 5000 µM: Homo sapiens. The method, boiled down: as §1

By IC50 is commonly meant the concentration that inhibits the measured activity by half. Read a high IC50 as a need for much substance. For orientation: inhibition means the percentage by which the read-out fell short of the control. A low value points to a weak effect. As usually defined, the Inhibition is the share of the control response that was lost under treatment. `Cc1ccc(C)c(OCCCC(C)C(=O)O)c1` (single isomer, unassigned; (+)) gave an IC50 in the assay filed under Homo sapiens [1] (Homo sapiens) of 3090 µM. The molecule further returned an inhibition at 1000 µM in the assay listed under Homo sapiens [2] of 0%. Moreover, the inhibition at 2000 µM in the assay listed under Homo sapiens [3] turned out to be 0%. The Inhibition is given as 0.97% in the assay filed under Homo sapiens [4], 0% in the assay listed under Homo sapiens [5] and 5.36% in the assay listed under Homo sapiens [6].
Take `CCC(CCCOc1cc(C)ccc1C)C(=O)O` (single isomer, unassigned; (+)): the IC50 in the assay filed under Homo sapiens [1] is 4120 µM. Further, the Inhibition turned out to be 0% in the assay filed under Homo sapiens [4], 0% in the assay listed under Homo sapiens [5] and 100% in the assay listed under Homo sapiens [6].
In the assay listed under Homo sapiens [1], `Cc1ccc(C)c(OCCCC(C)C(=O)O)c1` (single isomer, unassigned; (-)) gave an IC50 of 2610 µM. Also, the results for the Inhibition in the assay listed under Homo sapiens [4] and in the assay listed under Homo sapiens [6] were 0% and 100%, respectively.
`Cc1ccc(C)c(OCCCC(C)C(=O)O)c1` (stereo in doubt; 5a) returned an IC50 in the assay filed under Homo sapiens [1] of 2470 µM. Also, the Inhibition in the assay listed under Homo sapiens [4] is 0.49%; in the assay listed under Homo sapiens [5] it was 4.39%; in the assay listed under Homo sapiens [6] it was 24.39%.
For the molecule `CCC(CCCOc1cc(C)ccc1C)C(=O)O` (stereo in doubt; 5b), the 50% inhibitory concentration (IC50) in the assay listed under Homo sapiens [1] (Homo sapiens) came out at 2420 µM. Also, the inhibition at 1000 µM in the assay filed under Homo sapiens [2] was determined as 0%. The same molecule came in with an inhibition at 2000 µM in the assay filed under Homo sapiens [3] of 0%. For the same molecule, the figures for the Inhibition in the assay listed under Homo sapiens [4], in the assay filed under Homo sapiens [5] and in the assay listed under Homo sapiens [6] were 3.3%, 5.51% and 2.57%, respectively.
On to `CC(=O)Oc1ccccc1C(=O)O` [ASPIRIN], for which the concentration for half-maximal inhibition (IC50) in the assay listed under Homo sapiens [1] (Homo sapiens) stood at 50 µM. In the assay listed under Homo sapiens [2], this molecule registered an inhibition at 1000 µM of 0%. In the assay listed under Homo sapiens [3], the inhibition at 2000 µM stood at 0%. This molecule also had an inhibition at 3000 µM in the assay filed under Homo sapiens [4] of 0%. In the assay listed under Homo sapiens [5], this molecule returned an inhibition at 4000 µM of 6.76%. In the assay listed under Homo sapiens [6], this molecule yielded an inhibition at 5000 µM of 17.1%.
Turning to `Cc1ccc(C)c(OCCCC(C)(C)C(=O)O)c1` [GEMFIBROZIL], the IC50 in the assay listed under Homo sapiens [1] (Homo sapiens) was 2670 µM. Further, in the assay filed under Homo sapiens [2], the inhibition at 1000 µM is 0%. This molecule came in with an inhibition at 2000 µM in the assay listed under Homo sapiens [3] of 2.5%. The molecule further yielded an inhibition at 3000 µM in the assay filed under Homo sapiens [4] of 17%. Also, the inhibition at 4000 µM in the assay listed under Homo sapiens [5] came to 100%. Testing at 5000 µM in the assay listed under Homo sapiens [6] gave an inhibition of 100%.
